# Results: article PMC4038343 (Biochemistry, 2014)
# “Also recorded” adds a separate entry of the source. Square brackets hold non-standard residues; d marks the D form. Ends that are not written are not given here.
# B1: V domain of the receptor for advanced glycation end products (RAGE) (domain or fragment)
# chain: QNITARIGEPLVLKCKGAPKKPPQRLEWKLNTGRTEAWKVLSPQGGGPWDSVARVLPNGSLFLPAVGIQDEGIFRCQAMNRNGKETKSNYRVRVYQIPGKPE
# Legend:
# V domain of RAGE [1] = target: T1, V domain of RAGE (Homo sapiens, UniProt Q15109); assay: NMR solution structure of MG-H1–V domain complex; assay type: binding
# In short: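 Samples of 500 μM [U-13C,15N] V domain, free and with 1 mM unlabeled hydroimidazolone ligand, in pH 6.5 phosphate, 100 mM NaCl, 0.02% NaN3, 90% H2O/10% D2O. 3D 15N- and 13C-edited and 15N-edited/13C-filtered NOESY-HSQC. CYANA calculation: 986 intramolecular and five intermolecular distance restraints (intermolecular upper limits 6 Å), 150 TALOS torsion pairs, 38 H-bond restraints, one disulfide. 20 best structures kept.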
# RAGE = conditions: cited from earlier work
# V domain of RAGE [2] = target: T1, V domain of RAGE; assay: Fluorescence titration, native tryptophan fluorescence of wild-type V domain; assay type: binding; conditions: pH 6.5, 25 °C
# In short: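 Wild-type RAGE V domain: expressed in E. coli BL21(DE3) Codon+, purified on Ni-NTA, His tag removed by thrombin. 100 nM protein in 10 mM phosphate pH 6.5 with 100 mM NaCl, at 25 °C in a stirred cuvette. Test compound titrated from 5 nM to 10 μM in 11 steps. Tryptophan emission excited at 295 nm, reference titrations subtracted, dilution-corrected. Kd from single-site binding isotherm fit.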
# V domain of RAGE [3] = target: T1, V domain of RAGE; assay: ELISA-based competition with MGO-BSA for the V domain; assay type: binding; conditions: 1 μM V domain
# V domain of RAGE [4] = target: T1, V domain of RAGE; assay: Binding of arginine to the V domain; conditions: method not stated
# [5] = system: JNK phosphorylation (p-JNK) in A549 cells, effector of RAGE signaling; assay: JNK phosphorylation in A549 cells, Western blot; assay type: cell-based, human; conditions: 200 nM (12 μg/mL) MGO-BSA, 7 min, vs unmodified BSA
# [6] = target: B1; assay: other fluorescence titration
# [7] = target: methylglyoxal-modified bovine serum albumin (bovine, UniProt P02769 25-607, methylglyoxal-modified, contains hydroimidazolones; sites and number not stated); assay: ELISA
# methylglyoxal-modified bovine serum albumin, sequence (P02769 25-607): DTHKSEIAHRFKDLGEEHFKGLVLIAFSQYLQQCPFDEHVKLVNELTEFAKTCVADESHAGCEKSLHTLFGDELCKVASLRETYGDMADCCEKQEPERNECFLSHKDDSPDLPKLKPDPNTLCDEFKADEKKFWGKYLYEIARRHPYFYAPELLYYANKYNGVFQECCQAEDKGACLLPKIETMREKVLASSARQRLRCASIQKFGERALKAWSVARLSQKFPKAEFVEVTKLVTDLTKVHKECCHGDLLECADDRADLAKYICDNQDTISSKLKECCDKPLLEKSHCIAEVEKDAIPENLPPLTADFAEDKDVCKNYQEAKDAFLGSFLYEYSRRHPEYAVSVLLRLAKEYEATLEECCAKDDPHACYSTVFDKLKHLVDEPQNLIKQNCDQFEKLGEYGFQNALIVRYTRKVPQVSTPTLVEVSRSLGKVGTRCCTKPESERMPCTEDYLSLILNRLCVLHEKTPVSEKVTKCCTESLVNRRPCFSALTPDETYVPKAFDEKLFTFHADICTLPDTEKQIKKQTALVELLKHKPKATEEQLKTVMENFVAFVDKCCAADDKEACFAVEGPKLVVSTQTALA
molecule,measurement,setting,value
CC1N=C(NCCCC(N)C(=O)O)NC1=O [(R)-epimer of MG-H1],stereospecific fit into the MG-H1–V domain binding site,"V domain of RAGE [1]; NMR solution structure, ligand racemic mixture of (R)- and (S)-epimers",Only the (R)-epimer of MG-H1 can be fit into the MG-H1–V domain binding site
"CC(NCCCC[C@H](N)C(=O)O)C(=O)O (stereo partly drawn) [CEL, N^ε-carboxyethyl-lysine]",binding to RAGE of free AGE adducts of lysine,RAGE,do not bind to RAGE
"N[C@@H](CCCCNCC(=O)O)C(=O)O [CML, N^ε-carboxymethyl-lysine]",binding to RAGE of free AGE adducts of lysine,RAGE,do not bind to RAGE
"N[C@@H](CCCNC1=NC(=O)CN1)C(=O)O [G-H1, N^δ-(5-hydro-4-imidazolon-2-yl)ornithine]",affinity for the V domain (in words),V domain of RAGE [2],comparable to that of the MG-Hs
"CC1NC(NCCC[C@H](N)C(=O)O)=NC1=O (stereo partly drawn) [MG-H1, N^δ-(5-hydro-5-methyl-4-imidazolon-2-yl)ornithine]",size of MG-H1 binding site,V domain of RAGE [1]; NMR solution structure of MG-H1–V domain complex,80 Å^2
same,blocking of MGO-BSA binding to the V domain,V domain of RAGE [3],can successfully block binding of MGO-BSA to the V domain
"CC1C(=O)N=C(N)N1CCCC(N)C(=O)O (stereo not drawn) [MG-H2, 5-(2-amino-5-hydro-5-methyl-4-imidazolon-1-yl)norvaline]",blocking of MGO-BSA binding to the V domain,V domain of RAGE [3],can successfully block binding of MGO-BSA to the V domain
"CC1N=C(N)N(CCCC(N)C(=O)O)C1=O (stereo not drawn) [MG-H3, 5-(2-amino-4-hydro-4-methyl-5-imidazolon-1-yl)norvaline]",blocking of MGO-BSA binding to the V domain,V domain of RAGE [3],can successfully block binding of MGO-BSA to the V domain
N=C(N)NCCC[C@H](N)C(=O)O [arginine],binding to the V domain,V domain of RAGE [4],did not detect any binding
"MGO-BSA: methylglyoxal-modified bovine serum albumin, prepared according to the method of Ahmed et al.",JNK phosphorylation,[5],increase in the level of phosphorylation of JNK; also recorded: increases JNK phosphorylation (p-JNK) relative to that with BSA alone
"ALT[MG‑H1]EYTG [ALT(MG-H1)EYTG, synthetic MG-H1-containing peptide]",Kd,[6],44 ± 6 nM
B1,binding result,[7],binds
